# How the values were obtained:
# [1] = molecular target: Dual specificity protein kinase CLK1 (Mus musculus) (UniProt P22518); assay: Inhibition of recombinant mouse CLK1 expressed in bacteria assessed as residual activity at 1 uM using GRSRSRSRSRSR as substrate in presence of [gamma33P]ATP relative to control
# [2] = organism: Sus scrofa; assay: Inhibition of porcine brain CK1delta/epsilon assessed as residual activity at 10 uM using RRKHAAIGSpAYSITA as substrate in presence of [gamma33P]ATP relative to control
# [3] = molecular target: Dual specificity tyrosine-phosphorylation-regulated kinase 1A (Rattus norvegicus) (UniProt Q63470); assay: Inhibition of rat DYRK1A kinase domain (1 to 499 residues) expressed in bacteria assessed as residual activity at 1 uM using KKISGRLSPIMTEQ as substrate in presence of [gamma33P]ATP relative to control
# [4] = organism: Sus scrofa; assay: Inhibition of porcine brain CK1delta/epsilon assessed as residual activity at 1 uM using RRKHAAIGSpAYSITA as substrate in presence of [gamma33P]ATP relative to control
# [5] = molecular target: Dual specificity protein kinase CLK1 (Mus musculus) (UniProt P22518); assay: Inhibition of recombinant mouse CLK1 expressed in bacteria assessed as residual activity at 10 uM using GRSRSRSRSRSR as substrate in presence of [gamma33P]ATP relative to control
# [6] = molecular target: T1, Glycogen synthase kinase-3 (Sus scrofa) (UniProt B2LUN4+I6LNT8); assay: Inhibition of porcine brain GSK3alpha/beta assessed as residual activity at 1 uM using YRRAAVPPSPSLSRHSSPHQSpEDEEE as substrate in presence of [gamma33P]ATP relative to control
# Method in brief: (§1)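 Radiometric kinase assay (method A, ³³P). GSK-3α/β affinity-purified from porcine brain (Sus scrofa domesticus). Inhibitors tested at 10 µM and 1 µM. Result reported as % residual kinase activity. Assays run in triplicate.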
# [7] = molecular target: T1, Glycogen synthase kinase-3 (Sus scrofa); assay: Inhibition of porcine brain GSK3alpha/beta assessed as residual activity at 10 uM using YRRAAVPPSPSLSRHSSPHQSpEDEEE as substrate in presence of [gamma33P]ATP relative to control; method in brief: as §1
# [8] = molecular target: T2, Cyclin-dependent kinase 5/CDK5 activator 1 (Homo sapiens) (UniProt Q00535+Q15078); assay: Inhibition of recombinant human CDK5/p25 expressed in bacteria assessed as residual activity at 10 uM using histone H1 as substrate in presence of [gamma33P]ATP relative to control
# Method in brief: (§2)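 Recombinant human CDK5/p25 expressed in bacteria was used with histone H1 as substrate in a ³³P radioassay. Residual activity (%) was measured at 10 µM and 1 µM compound, in triplicate.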
# [9] = molecular target: T2, Cyclin-dependent kinase 5/CDK5 activator 1 (Homo sapiens); assay: Inhibition of recombinant human CDK5/p25 expressed in bacteria assessed as residual activity at 1 uM using histone H1 as substrate in presence of [gamma33P]ATP relative to control; method in brief: as §2
# [10] = molecular target: Dual specificity tyrosine-phosphorylation-regulated kinase 1A (Rattus norvegicus) (UniProt Q63470); assay: Inhibition of rat DYRK1A kinase domain (1 to 499 residues) expressed in bacteria assessed as residual activity at 10 uM using KKISGRLSPIMTEQ as substrate in presence of [gamma33P]ATP relative to control
# [11] = molecular target: T3, Casein kinase I (Homo sapiens) (UniProt Q9HCP0+P78368+P48730+P49674+P48729); assay: Inhibition of CK1 (unknown origin) assessed as residual activity at 10 uM relative to control
# [12] = molecular target: T2, Cyclin-dependent kinase 5/CDK5 activator 1 (Homo sapiens); assay: Inhibition of recombinant human full-length N-terminal GST-tagged CDK5/p25 expressed in baculovirus infected Sf9 insect cells assessed as residual activity at 1 uM using histone H1 as substrate measured after 10 mins relative to control
# [13] = molecular target: T3, Casein kinase I (Homo sapiens); assay: Inhibition of CK1 (unknown origin) assessed as residual activity at 1 uM relative to control
# [14] = molecular target: T4, Dual specificity protein kinase CLK1 (Homo sapiens, UniProt P49759); assay: Inhibition of recombinant human N-terminal GST-tagged CLK1 (129 to end residues) expressed in baculovirus infected Sf9 insect cells assessed as residual activity at 1 uM using MBP as substrate measured after 60 mins by ADP-Glo luminescence assay relative to control
# Target sequence in this assay (P49759 whole entry, looked up): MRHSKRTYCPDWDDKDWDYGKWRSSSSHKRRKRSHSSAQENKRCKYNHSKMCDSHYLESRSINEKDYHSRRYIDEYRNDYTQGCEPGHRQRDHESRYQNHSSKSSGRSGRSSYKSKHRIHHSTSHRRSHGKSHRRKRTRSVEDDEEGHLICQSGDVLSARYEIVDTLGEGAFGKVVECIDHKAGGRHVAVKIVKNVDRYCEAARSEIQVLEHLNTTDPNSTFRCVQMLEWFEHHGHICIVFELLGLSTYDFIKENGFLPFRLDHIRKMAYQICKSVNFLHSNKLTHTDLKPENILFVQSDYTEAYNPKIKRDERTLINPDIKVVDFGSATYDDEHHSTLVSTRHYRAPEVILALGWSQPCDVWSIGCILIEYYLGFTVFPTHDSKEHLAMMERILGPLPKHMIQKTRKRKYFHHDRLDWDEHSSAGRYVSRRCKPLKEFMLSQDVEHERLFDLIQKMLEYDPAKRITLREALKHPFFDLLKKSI
# [15] = molecular target: T4, Dual specificity protein kinase CLK1; assay: Inhibition of recombinant human N-terminal GST-tagged CLK1 (129 to end residues) expressed in baculovirus infected Sf9 insect cells assessed as residual activity at 10 uM using MBP as substrate measured after 60 mins by ADP-Glo luminescence assay relative to control
# Target sequence in this assay (P49759 whole entry, looked up): as above
# [16] = molecular target: T5, Glycogen synthase kinase-3 (Homo sapiens) (UniProt P49840+P49841); assay: Inhibition of GSK3 (unknown origin) assessed as residual activity at 1 uM relative to control
# [17] = molecular target: Dual specificity tyrosine-phosphorylation-regulated kinase 1A (Rattus norvegicus) (UniProt Q63470); assay: Inhibition of recombinant full-length rat N-terminal GST-tagged DYRK1A was expressed in Escherichia coli assessed as residual activity at 10 uM using DYRKtide as substrate measured after 60 mins by ADP-Glo luminescence assay relative to control
# [18] = molecular target: T5, Glycogen synthase kinase-3 (Homo sapiens); assay: Inhibition of GSK3 (unknown origin) assessed as residual activity at 10 uM relative to control
# [19] = molecular target: T4, Dual specificity protein kinase CLK1; assay: Inhibition of recombinant human N-terminal GST-tagged CLK1 (129 to end residues) expressed in baculovirus infected Sf9 insect cells sing MBP as substrate measured after 60 mins by ADP-Glo luminescence assay
# Target sequence in this assay (P49759 whole entry): as the sequence (P49759 whole entry, looked up) above
# [20] = molecular target: Dual specificity tyrosine-phosphorylation-regulated kinase 1A (Rattus norvegicus) (UniProt Q63470); assay: Inhibition of recombinant full-length rat N-terminal GST-tagged DYRK1A was expressed in Escherichia coli assessed as residual activity at 1 uM using DYRKtide as substrate measured after 60 mins by ADP-Glo luminescence assay relative to control
# [21] = molecular target: Dual specificity tyrosine-phosphorylation-regulated kinase 1A (Rattus norvegicus, UniProt Q63470); assay: Inhibition of recombinant full-length rat N-terminal GST-tagged DYRK1A was expressed in Escherichia coli using DYRKtide as substrate measured after 60 mins by ADP-Glo luminescence assay
# [22] = molecular target: T2, Cyclin-dependent kinase 5/CDK5 activator 1 (Homo sapiens); assay: Inhibition of recombinant human full-length N-terminal GST-tagged CDK5/p25 expressed in baculovirus infected Sf9 insect cells assessed as residual activity at 10 uM using histone H1 as substrate measured after 10 mins relative to control
# [23] = molecular target: Dual specificity protein kinase CLK1 (Mus musculus, UniProt P22518); assay: Inhibition of recombinant mouse CLK1 expressed in bacteria using GRSRSRSRSRSR as substrate in presence of [gamma33P]ATP
# Dual specificity protein kinase CLK1 (Mus musculus, UniProt P22518), sequence (P22518 whole entry): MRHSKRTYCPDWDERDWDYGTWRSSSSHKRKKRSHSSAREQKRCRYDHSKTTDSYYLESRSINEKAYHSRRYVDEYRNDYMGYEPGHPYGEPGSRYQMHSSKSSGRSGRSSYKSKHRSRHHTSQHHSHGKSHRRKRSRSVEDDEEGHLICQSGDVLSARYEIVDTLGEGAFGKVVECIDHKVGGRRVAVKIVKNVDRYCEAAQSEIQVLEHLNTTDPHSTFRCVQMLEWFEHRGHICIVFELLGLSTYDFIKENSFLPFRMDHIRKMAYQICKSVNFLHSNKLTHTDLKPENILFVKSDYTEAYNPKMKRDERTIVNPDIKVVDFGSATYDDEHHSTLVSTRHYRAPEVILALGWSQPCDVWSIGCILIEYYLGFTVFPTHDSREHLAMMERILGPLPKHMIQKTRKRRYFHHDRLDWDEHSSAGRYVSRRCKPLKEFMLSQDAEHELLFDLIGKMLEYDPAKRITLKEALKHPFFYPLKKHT
# Dual specificity protein kinase CLK1 (Mus musculus), sequence (P22518 whole entry, looked up): as the sequence (P22518 whole entry) above
# T2 sequence (Q00535 whole entry): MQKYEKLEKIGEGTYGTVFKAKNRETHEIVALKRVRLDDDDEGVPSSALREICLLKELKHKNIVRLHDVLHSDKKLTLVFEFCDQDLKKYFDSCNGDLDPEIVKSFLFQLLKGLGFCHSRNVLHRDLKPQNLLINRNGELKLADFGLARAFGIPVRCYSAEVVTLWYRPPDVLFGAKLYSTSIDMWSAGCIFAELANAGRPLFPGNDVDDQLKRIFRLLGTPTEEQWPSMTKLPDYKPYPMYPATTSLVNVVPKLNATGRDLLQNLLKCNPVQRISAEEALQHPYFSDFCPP
# T2 sequence (Q15078 99-307 partner limits assumed): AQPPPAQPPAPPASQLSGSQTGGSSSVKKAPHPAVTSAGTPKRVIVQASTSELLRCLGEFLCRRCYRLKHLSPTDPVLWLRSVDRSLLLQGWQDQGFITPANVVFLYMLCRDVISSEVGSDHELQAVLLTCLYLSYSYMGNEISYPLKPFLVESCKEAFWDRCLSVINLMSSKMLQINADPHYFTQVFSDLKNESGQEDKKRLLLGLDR
# T5 sequence (P49840 whole entry, looked up): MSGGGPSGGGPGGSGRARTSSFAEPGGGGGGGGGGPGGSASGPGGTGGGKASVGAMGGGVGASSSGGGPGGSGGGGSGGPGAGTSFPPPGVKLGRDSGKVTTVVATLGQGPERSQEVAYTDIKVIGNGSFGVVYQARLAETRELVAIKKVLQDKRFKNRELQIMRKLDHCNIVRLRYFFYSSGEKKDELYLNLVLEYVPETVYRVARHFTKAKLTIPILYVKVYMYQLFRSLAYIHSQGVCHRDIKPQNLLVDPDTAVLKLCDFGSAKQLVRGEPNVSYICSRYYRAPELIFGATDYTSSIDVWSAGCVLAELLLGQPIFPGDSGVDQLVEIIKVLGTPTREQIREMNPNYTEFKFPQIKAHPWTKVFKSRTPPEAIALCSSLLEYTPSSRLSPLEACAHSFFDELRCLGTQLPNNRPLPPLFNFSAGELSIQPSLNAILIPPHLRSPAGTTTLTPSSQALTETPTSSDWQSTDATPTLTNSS
# T5 sequence (P49841 whole entry, looked up): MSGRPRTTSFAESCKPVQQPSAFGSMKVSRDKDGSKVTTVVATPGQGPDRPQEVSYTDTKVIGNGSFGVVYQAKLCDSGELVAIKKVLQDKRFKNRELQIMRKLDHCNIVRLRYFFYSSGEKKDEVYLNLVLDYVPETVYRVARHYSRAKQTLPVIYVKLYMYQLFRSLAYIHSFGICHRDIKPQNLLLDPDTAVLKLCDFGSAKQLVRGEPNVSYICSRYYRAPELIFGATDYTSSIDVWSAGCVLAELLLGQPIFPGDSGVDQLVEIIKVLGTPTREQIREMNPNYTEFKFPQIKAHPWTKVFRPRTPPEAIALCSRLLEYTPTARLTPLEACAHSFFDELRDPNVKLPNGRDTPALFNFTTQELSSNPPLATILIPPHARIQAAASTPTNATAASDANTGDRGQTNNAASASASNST
Structure (SMILES),Activity [1] [%],Activity [2] [%],Activity [3] [%],Activity [4] [%],Activity [5] [%],Activity [6] [%],Activity [7] [%],Activity [8] [%],Activity [9] [%],Activity [10] [%],other results
CC(C)N(/C=N/c1ncc2cc3cnccc3c([N+](=O)[O-])c2n1)C(C)C,53,60,95,96,1,73,15,45,100,46,
CC(C)N(CNc1ncc2cc3cnccc3c([N+](=O)[O-])c2n1)C(C)C,44,38,69,74,5,53,1,61,99,46,
Nc1ncc2ccc3ccncc3c2n1,,,,,,,,,,,Activity [11]: 22%; Activity [12]: 100%; Activity [13]: 64%; Activity [14]: 48%; Activity [15]: 9%; Activity [16]: 98%; Activity [17]: 25%; Activity [18]: 75%; IC50 [19]: 1480 nM; Activity [20]: 71%; IC50 [21]: 2180 nM; Activity [22]: 63%
CN(C)CNc1ncc2cc3cnccc3c([N+](=O)[O-])c2n1,13,38,39,100,6,73,15,41,99,4,IC50 [23]: 87 nM
CN(C)/C=N/c1ncc2cc3cnccc3c([N+](=O)[O-])c2n1,33,53,100,100,3,86,30,59,94,31,
Nc1ncc2cc3cnccc3c([N+](=O)[O-])c2n1,6,9,36,41,2,74,25,56,88,5,
